From ChEMBL document CHEMBL1159046, “New thalidomide analogues derived through Sonogashira or Suzuki reactions and their TNF expression inhibition profiles” (Bioorg Med Chem, 2010) come the findings set out here.

Active and inactive are the calls of the source. The rule behind the calls is not given here.

In general, inhibition refers to the change of the read-out against control, counted positive when it falls.

Data set [1] has as its system Jurkat. The data set is described as follows: Inhibition of NF-kappaB-mediated TNF expression in human Jurkat T cells coexpressing GFP reporter gene at 10 uM by flow cytometry. The class given is cell-based. Summed up: (§1)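 Jurkat cells stably carrying GFP under an NF-κB-responsive human TNF promoter (FRT-Jurkat TNF) were treated with racemic compound (0.1% DMSO final) for 24 h. GFP was read by flow cytometry at 515 nm ([…]), gated on viable FSC/SSC cells. Inhibition is the percentage decrease in GFP versus 0.1% solvent control. Assays were run in triplicate.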
Background: In a reporter assay the amount or activity of a reporter protein is the signal.

In data set [2] the test system is Jurkat. The data set is described as follows: Cytotoxicity against human Jurkat T cells assessed as cell death at 100 uM after 24 hrs by flow cytometry. The class given is functional. Summed up:
(§2)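 Jurkat T cells treated 24 h with compound (final DMSO 0.1%); cell death taken as % of cells with reduced size and granularity on flow cytometric forward- vs side-scatter plot, outside gate set on major solvent-only population; viability confirmed by propidium iodide staining (570 nm, FL2). Triplicate, racemic compounds.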

The test system of data set [3] is Jurkat. The data set is described as follows: Inhibition of NF-kappaB-mediated TNF expression in human Jurkat T cells coexpressing GFP reporter gene at 100 uM by flow cytometry. The format is cell-based. The procedure, abridged: as §1
For data set [4], the system named is Jurkat. As to the kind of experiment: Induction of apoptosis in human Jurkat T cells at 100 uM after 24 hrs by flow cytometry. The class given is functional. The procedure, abridged: (§3)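 Jurkat T cells were treated with compound for 24 h, with DMSO-only and untreated controls, then stained with a FITC-labelled substrate for cleaved caspase-3 (NucView-488). The apoptotic fraction was the percentage of cells with increased green fluorescence by flow cytometry. Cell death, taken as reduced size and granularity on FSC/SSC, was measured in parallel. Assays were run in triplicate.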

For data set [5], the system named is Jurkat. The data set is described as follows: Cytotoxicity against human Jurkat T cells assessed as viable cells at 10 uM after 24 hrs by flow cytometry. The class given is functional. Conditions: read-out: Activity. The procedure, abridged: (§4)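 FRT-Jurkat TNF reporter cells were exposed to compound (racemic, 0.1% DMSO final) for 24 h and analysed by flow cytometry on FSC/SSC. Viable cells were counted as those inside the gate around the main population of solvent-only cells. Viability was confirmed by propidium iodide fluorescence at 570 nm (FL2). Assays were run in triplicate.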
(In general: In flow cytometry, cells or beads pass a laser one at a time.)

Data set [6] concerns Jurkat. As to the kind of experiment: Induction of apoptosis in human Jurkat T cells at 10 uM after 24 hrs by flow cytometry. The format is functional. Summed up: (§5)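 Apoptosis in Jurkat T cells after 24 h compound exposure: cells stained with FITC-labelled substrate for cleaved caspase-3 (NucView-488), % cells with increased green fluorescence counted by flow cytometry with positivity gate; solvent (0.1% DMSO) and untreated controls. Triplicate, racemic compounds; three independent experiments.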

Data set [7] relates to Jurkat. As to the kind of experiment: Cytotoxicity against human Jurkat T cells assessed as cell death at 10 uM after 24 hrs by flow cytometry. The class given is functional. The procedure, abridged:
as §2

The subject of data set [8] is Jurkat. As to the kind of experiment: Induction of apoptosis in human Jurkat T cells at 1 uM after 24 hrs by flow cytometry. The format is functional. The procedure, abridged:
as §5

The subject of data set [9] is Jurkat. The data set is described as follows: Cytotoxicity against human Jurkat T cells assessed as viable cells at 0.1 uM after 24 hrs by flow cytometry. The conditions noted are these: read-out: Activity. The class given is functional. Summed up: as §4
Data set [10] concerns Jurkat. As to the kind of experiment: Cytotoxicity against human Jurkat T cells assessed as viable cells at 1 uM after 24 hrs by flow cytometry. The format is functional. The conditions noted are these: read-out: Activity. The procedure, abridged: as §4
Data set [11] relates to PBMC. As to the kind of experiment: Cytotoxicity against human PBMC assessed as cell death at 1 to 10 uM. The class given is cell-based.
Data set [12] has as its system Jurkat. The data set is described as follows: Induction of apoptosis in human Jurkat T cells at 0.1 uM after 24 hrs by flow cytometry. The format is functional. Summed up:
as §3

The subject of data set [13] is Jurkat. The data set is described as follows: Inhibition of NF-kappaB-mediated TNF expression in human Jurkat T cells coexpressing GFP reporter gene at 0.1 uM by flow cytometry. The format is cell-based. The procedure, abridged:
as §1

The test system of data set [14] is PBMC. As to the kind of experiment: Inhibition of PMA-induced TNF production in human PBMC at 1 uM by RT-PCR. The format is functional, cell-based. Summed up: (§6)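 PBMCs from healthy volunteers were freshly isolated, activated, and cultured with compound or DMSO for 2 h. Endogenous TNF mRNA was quantified by reverse transcription and real-time PCR (50 cycles: 95 °C 10 s, 55 °C 15 s, 72 °C 20 s) and normalised to β-actin.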

The test system of data set [15] is Jurkat. The data set is described as follows: Cytotoxicity against human Jurkat T cells assessed as cell death at 0.1 uM after 24 hrs by flow cytometry. The format is functional. Summed up:
as §2

The subject of data set [16] is Jurkat. The data set is described as follows: Inhibition of NF-kappaB-mediated TNF expression in human Jurkat T cells coexpressing GFP reporter gene at 1 uM by flow cytometry. The format is cell-based. Summed up: as §1
Data set [17] concerns PBMC. As to the kind of experiment: Inhibition of PMA-induced TNF production in human PBMC at 10 uM by RT-PCR. The format is functional, cell-based. The procedure, abridged:
as §6

For the molecule `CC(C)Oc1ccc(-c2ccc3c(c2)C(=O)N(C2CCC(=O)NC2=O)C3=O)cc1` (racemic), the inhibition in the data set on Jurkat [1] came to 10%; in the data set with Jurkat [3] it was 59%. Besides, the Activity in the data set on Jurkat [2] worked out at 51%; with Jurkat [4], 34%; in the data set on Jurkat [6], 12%; with Jurkat [7] it was 14%. The viability at 10 µM in the data set on Jurkat [5] amounted to 90%.
As to `CC(C)Cc1ccc(-c2cccc3c2C(=O)N(C2CCC(=O)NC2=O)C3=O)cc1` (racemic), the inhibition in the data set with Jurkat [1] worked out at 7%; in the data set on Jurkat [3], 86%. The Activity was found to be 94% with Jurkat [2], 96% in the data set with Jurkat [4] and 7% with Jurkat [6]. In addition, the viability at 10 µM with Jurkat [5] amounted to 90%.
For `CC(C)Cc1ccc(-c2ccc3c(c2)C(=O)N(C2CCC(=O)NC2=O)C3=O)cc1` (racemic), the inhibition in the data set with Jurkat [1] stood at 5%; in the data set with Jurkat [3] it was 90%. The Activity is reported as 21% in the data set with Jurkat [2], 22% with Jurkat [4], 7% in the data set with Jurkat [6] and 6% with Jurkat [7]. In addition, in the data set with Jurkat [5], the viability at 10 µM was 89%.
As for `CC(C)Oc1ccc(-c2cccc3c2C(=O)N(C2CCC(=O)NC2=O)C3=O)cc1` (racemic), the inhibition in the data set with Jurkat [1] was determined as 8%; in the data set with Jurkat [3], 47%. Also, the Activity with Jurkat [2] amounted to 33%; with Jurkat [4] it was 30%; in the data set with Jurkat [6], 8%. Besides, in the data set on Jurkat [5], the viability at 10 µM was found to be 90%.
As for `O=CC#Cc1ccc2c(c1)C(=O)N(C1CCC(=O)NC1=O)C2=O` (racemic), the Activity is on record as 7% with Jurkat [8]; “Active” with PBMC [11]; 7% in the data set on Jurkat [12]; 4% in the data set on Jurkat [15]; 84% in the data set with Jurkat [6]; 86% in the data set on Jurkat [7]. Also, the inhibition amounted to 86% with Jurkat [1], 4% in the data set with Jurkat [13], 85% in the data set on Jurkat [3] and 5% with Jurkat [16]. Besides, in the data set on Jurkat [9], the viability at 0.1 µM is 96%. Also, the viability at 1 µM in the data set on Jurkat [10] was 95%. Also, the result with PBMC [14] and in the data set with PBMC [17] was Active. In addition, the viability at 10 µM in the data set on Jurkat [5] is 25%.
With `CC(=O)c1ccc(-c2ccc3c(c2)C(=O)N(C2CCC(=O)NC2=O)C3=O)cc1` (racemic), the inhibition in the data set on Jurkat [3] turned out to be 26%.
With `CC(=O)c1ccc(-c2cccc3c2C(=O)N(C2CCC(=O)NC2=O)C3=O)cc1` (racemic), the inhibition with Jurkat [3] came to 17%.
`CC(C)(C)C#Cc1ccc2c(c1)C(=O)N(C1CCC(=O)NC1=O)C2=O` (racemic) came in with an inhibition in the data set with Jurkat [3] of 19%.
In the data set with Jurkat [3], `CC(C)(C)C#Cc1cccc2c1C(=O)N(C1CCC(=O)NC1=O)C2=O` (racemic) came in with an inhibition of 24%.
`CC(C)(O)C#Cc1ccc2c(c1)C(=O)N(C1CCC(=O)NC1=O)C2=O` (racemic): the inhibition in the data set on Jurkat [3] is 20%.
In the case of `CC(C)(O)C#Cc1cccc2c1C(=O)N(C1CCC(=O)NC1=O)C2=O` (racemic), in the data set on Jurkat [3], the inhibition was found to be 6%.
Molecule `CNCC#Cc1ccc2c(c1)C(=O)N(C1CCC(=O)NC1=O)C2=O` (racemic) had an inhibition in the data set with Jurkat [3] of 10%.
Turning to `Cc1ccc(-c2ccc3c(c2)C(=O)N(C2CCC(=O)NC2=O)C3=O)cc1` (racemic), the inhibition in the data set on Jurkat [3] was found to be 14%.
`Cc1ccc(-c2cccc3c2C(=O)N(C2CCC(=O)NC2=O)C3=O)cc1` (racemic): the inhibition with Jurkat [3] amounted to 10%.
Same read-out and setting: then `N#CCCCC#Cc1ccc2c(c1)C(=O)N(C1CCC(=O)NC1=O)C2=O` (racemic), with 12%.
`N#CCCCC#Cc1cccc2c1C(=O)N(C1CCC(=O)NC1=O)C2=O` (racemic) had an inhibition with Jurkat [3] of 9%.
In the data set on Jurkat [3], `NC(=O)c1ccc(-c2ccc3c(c2)C(=O)N(C2CCC(=O)NC2=O)C3=O)cc1` (racemic) registered an inhibition of 10%.
Take `NC(=O)c1ccc(-c2cccc3c2C(=O)N(C2CCC(=O)NC2=O)C3=O)cc1` (racemic): the inhibition in the data set with Jurkat [3] was found to be 14%.
On the same count and under the same terms, under `O=C1CCC(N2C(=O)c3ccc(-c4ccc(O)cc4)cc3C2=O)C(=O)N1` (racemic) stands 11%; under `O=C1CCC(N2C(=O)c3ccc(-c4ccccc4)cc3C2=O)C(=O)N1` (racemic), 12%; under `O=C1CCC(N2C(=O)c3ccc(C#CCO)cc3C2=O)C(=O)N1` (racemic), 10%.
`O=C1CCC(N2C(=O)c3ccc(C#Cc4ccccc4)cc3C2=O)C(=O)N1` (racemic): in the data set with Jurkat [3], the inhibition stood at 6%.
As for `O=C1CCC(N2C(=O)c3cccc(-c4ccc(O)cc4)c3C2=O)C(=O)N1` (racemic), the inhibition in the data set with Jurkat [3] amounted to 19%.
With `O=C1CCC(N2C(=O)c3cccc(-c4ccccc4)c3C2=O)C(=O)N1` (racemic), in the data set with Jurkat [3], the inhibition was 14%.
For the molecule `O=C1CCC(N2C(=O)c3cccc(C#CCO)c3C2=O)C(=O)N1` (racemic), in the data set on Jurkat [3], the inhibition is 7%.
In the data set with Jurkat [3], `O=C1CCC(N2C(=O)c3cccc(C#Cc4ccccc4)c3C2=O)C(=O)N1` (racemic) registered an inhibition of 13%.
Regarding `O=C1CCC(N2C(=O)c3ccccc3C2=O)C(=O)N1` (racemic) [THALIDOMIDE], the inhibition stood at 4% with Jurkat [1] and 6% with Jurkat [3]. Further, the Activity in the data set on Jurkat [4] stood at 9%; with Jurkat [6] it was 7%; with Jurkat [7] it was 6%.
